Laboratory results from ChEMBL document CHEMBL1137710, “Synthesis and in vitro antitumor activity of new quinoxaline derivatives” (2009).

What was measured:
Type in all cases: functional
MCF7 = experiment: Anticancer activity against human MCF7 cells assessed as cell growth at 100 uM after 48 hrs by sulforhodamine B assay; conditions: MCF7, 48 h, read-out: Activity
SF-268 = experiment: Anticancer activity against human SF268 cells assessed as cell growth at 100 uM after 48 hrs by sulforhodamine B assay; conditions: SF-268, 48 h, read-out: Activity
[1] = Growth inhibition of human […] cells after 48 hrs by sulforhodamine B assay; conditions: for TGI: read-out: pTGI (converted)
Outline: (§1)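 NCI 60-human-tumor-cell-line panel, with compounds tested over a 5-log dose range. Values are taken from dose-response curves as log10 molar concentrations: GI50 is 50% net growth inhibition, TGI is total growth inhibition, and LC50 is 50% net cell death.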

SR = experiment: Growth inhibition of human SR cells after 48 hrs by sulforhodamine B assay; conditions: for TGI: read-out: pTGI (converted)
Outline: (§2)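 Run in the NCI 60-human-tumour-cell-line panel, tested over a 5-log dose range. Dose–response curves gave three values per cell line, each as a log10 molar concentration: GI50 (50% inhibition of net cell growth), TGI (total inhibition of net growth) and LC50 (50% net cell death). The mean graph midpoint is the arithmetic mean over all lines, with insensitive lines entered at the highest concentration tested.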

A549 = experiment: Growth inhibition of human A549 cells after 48 hrs by sulforhodamine B assay; conditions: A549, 48 h; for TGI: read-out: pTGI (converted); outline: as §1
NCI-H23 = experiment: Growth inhibition of human NCI-H23 cells after 48 hrs by sulforhodamine B assay; conditions: NCI-H23, 48 h; for TGI: read-out: pTGI (converted); outline: as §1
NCI-H460 = experiment: Growth inhibition of human NCI-H460 cells after 48 hrs by sulforhodamine B assay; conditions: NCI-H460, 48 h; for TGI: read-out: pTGI (converted); outline: as §1
COLO 205 = experiment: Growth inhibition of human COLO205 cells after 48 hrs by sulforhodamine B assay; conditions: COLO 205, 48 h; for TGI: read-out: pTGI (converted); outline: as §1
HCT-116 = experiment: Growth inhibition of human HCT116 cells after 48 hrs by sulforhodamine B assay; conditions: HCT-116, 48 h; for TGI: read-out: pTGI (converted); outline: as §1
KM12 = experiment: Growth inhibition of human KM12 cells after 48 hrs by sulforhodamine B assay; conditions: KM12, 48 h; for TGI: read-out: pTGI (converted); outline: as §1
SW-620 = experiment: Growth inhibition of human SW620 cells after 48 hrs by sulforhodamine B assay; conditions: SW-620, 48 h; for CC50: read-out: pLC50 (the source's name) (converted); for TGI: read-out: pTGI (converted); outline: as §2
SF-295 = experiment: Growth inhibition of human SF295 cells after 48 hrs by sulforhodamine B assay; conditions: SF-295, 48 h; for TGI: read-out: pTGI (converted); outline: as §1
SNB-19 = experiment: Growth inhibition of human SNB19 cells after 48 hrs by sulforhodamine B assay; conditions: SNB-19, 48 h; for TGI: read-out: pTGI (converted); outline: as §2
U-251 = experiment: Growth inhibition of human U251 cells after 48 hrs by sulforhodamine B assay; conditions: U-251, 48 h; for TGI: read-out: pTGI (converted); outline: as §2
LOX IMVI = experiment: Growth inhibition of human LOXIMVI cells after 48 hrs by sulforhodamine B assay; conditions: for TGI: read-out: pTGI (converted); outline: as §1
M14 = experiment: Growth inhibition of human M14 cells after 48 hrs by sulforhodamine B assay; conditions: M14, 48 h; for CC50: read-out: pLC50 (the source's name) (converted); for TGI: read-out: pTGI (converted); outline: as §1
OVCAR-5 = experiment: Growth inhibition of human OVCAR5 cells after 48 hrs by sulforhodamine B assay; conditions: OVCAR-5, 48 h; for CC50: read-out: pLC50 (the source's name) (converted); for TGI: read-out: pTGI (converted); outline: as §1
OVCAR-8 = experiment: Growth inhibition of human OVCAR8 cells after 48 hrs by sulforhodamine B assay; conditions: OVCAR-8, 48 h; for CC50: read-out: pLC50 (the source's name) (converted); for TGI: read-out: pTGI (converted); outline: as §1
SK-OV-3 = experiment: Growth inhibition of human SKOV3 cells after 48 hrs by sulforhodamine B assay; conditions: SK-OV-3, 48 h; for CC50: read-out: pLC50 (the source's name) (converted); for TGI: read-out: pTGI (converted); outline: as §1
786-0 = experiment: Growth inhibition of human 786-0 cells after 48 hrs by sulforhodamine B assay; conditions: 786-0, 48 h; for CC50: read-out: pLC50 (the source's name) (converted); for TGI: read-out: pTGI (converted); outline: as §1
CAKI-1 = experiment: Growth inhibition of human Caki1 cells after 48 hrs by sulforhodamine B assay; conditions: CAKI-1, 48 h; for CC50: read-out: pLC50 (the source's name) (converted); for TGI: read-out: pTGI (converted); outline: as §1
RXF 393 = experiment: Growth inhibition of human RXF393 cells after 48 hrs by sulforhodamine B assay; conditions: RXF 393, 48 h; for CC50: read-out: pLC50 (the source's name) (converted); for TGI: read-out: pTGI (converted); outline: as §1
TK-10 = experiment: Growth inhibition of human TK10 cells after 48 hrs by sulforhodamine B assay; conditions: TK-10, 48 h; for CC50: read-out: pLC50 (the source's name) (converted); for TGI: read-out: pTGI (converted); outline: as §2
PC-3 = experiment: Growth inhibition of human PC3 cells after 48 hrs by sulforhodamine B assay; conditions: PC-3, 48 h; for CC50: read-out: pLC50 (the source's name) (converted); for TGI: read-out: pTGI (converted); outline: as §1
DU-145 = experiment: Growth inhibition of human DU145 cells after 48 hrs by sulforhodamine B assay; conditions: DU-145, 48 h; for CC50: read-out: pLC50 (the source's name) (converted); for TGI: read-out: pTGI (converted); outline: as §1
NCI/ADR-RES = experiment: Growth inhibition of human NCI/ADR-RES cells after 48 hrs by sulforhodamine B assay; conditions: for CC50: read-out: pLC50 (the source's name) (converted); for TGI: read-out: pTGI (converted); outline: as §1
MDA-MB-231 = experiment: Growth inhibition of human MDA-MB-231 cells after 48 hrs by sulforhodamine B assay; conditions: MDA-MB-231, 48 h; for CC50: read-out: pLC50 (the source's name) (converted); for TGI: read-out: pTGI (converted); outline: as §1
[2] = Growth inhibition of human Hs 578T cells after 48 hrs by sulforhodamine B assay; conditions: for CC50: read-out: pLC50 (the source's name) (converted); for TGI: read-out: pTGI (converted); outline: as §1
MDA-MB-435 = experiment: Growth inhibition of human MDA-MB-435 cells after 48 hrs by sulforhodamine B assay; conditions: MDA-MB-435, 48 h; for CC50: read-out: pLC50 (the source's name) (converted); for TGI: read-out: pTGI (converted); outline: as §1

## Nc1cc(N)c2nc(-c3ccccc3)c(NCc3ccc(F)cc3)nc2c1
MCF7
  growth at 100 µM: 1%
SF-268
  growth at 100 µM: 1%
[1]
  GI50: 2.51 µM
  LC50: > 100 µM
  TGI: 6.31 µM
SR
  GI50: 4.07 µM
  LC50 (concentration giving 50% net cell death): > 100 µM
  TGI: > 100 µM
A549
  GI50: 17.8 µM
  LC50: 69.2 µM
  TGI: 34.7 µM
NCI-H23
  GI50: 2.4 µM
  LC50 (50% net cell kill concentration): 8.91 µM
  TGI: 4.57 µM
NCI-H460
  GI50: 4.07 µM
  LC50 (50% net cell kill): > 100 µM
  TGI: 25.7 µM
COLO 205
  GI50: 2.51 µM
  LC50 (50% net cell kill): > 100 µM
  TGI: 6.17 µM
HCT-116
  GI50: 12.9 µM
  LC50 (concentration causing 50% net cell death): > 100 µM
  TGI: > 100 µM
KM12
  GI50: 2.82 µM
  LC50 (50% net cell kill): > 100 µM
  TGI: 7.41 µM
SW-620
  GI50: 2.19 µM
  CC50: > 100 µM
  TGI: 9.55 µM
SF-295
  GI50: 3.47 µM
  LC50 (50% net cell kill): 64.6 µM
  TGI: 13.5 µM
SNB-19
  GI50: 6.61 µM
  LC50: 52.5 µM
  TGI: 20 µM
U-251
  GI50: 1.58 µM
  LC50 (50% net cell kill): 6.31 µM
  TGI: 3.16 µM
LOX IMVI
  GI50: 1.51 µM
  LC50: 6.61 µM
  TGI: 3.16 µM
M14
  GI50: 23.4 µM
  CC50: > 100 µM
  TGI: 56.2 µM
OVCAR-5
  GI50: 2.63 µM
  CC50: > 100 µM
  TGI: 7.59 µM
OVCAR-8
  GI50: 2.63 µM
  CC50: 21.9 µM
  TGI: 6.03 µM
SK-OV-3
  GI50: 12.9 µM
  CC50: 53.7 µM
  TGI: 26.3 µM
786-0
  GI50: 23.4 µM
  CC50: > 100 µM
  TGI: 61.7 µM
CAKI-1
  GI50: 15.1 µM
  CC50: 89.1 µM
  TGI: 37.2 µM
RXF 393
  GI50: 12.3 µM
  CC50: 60.3 µM
  TGI: 26.9 µM
TK-10
  GI50: 5.89 µM
  CC50: 53.7 µM
  TGI: 20 µM
PC-3
  GI50: 3.47 µM
  CC50: > 100 µM
  TGI: 15.5 µM
DU-145
  GI50: 1.51 µM
  CC50: 9.77 µM
  TGI: 3.8 µM
NCI/ADR-RES
  GI50: 2.45 µM
  CC50: 28.2 µM
  TGI: 5.75 µM
MDA-MB-231
  GI50: 2.14 µM
  CC50: 19.5 µM
  TGI: 5.13 µM
[2]
  GI50: 4.9 µM
  CC50: > 100 µM
  TGI: > 100 µM
MDA-MB-435
  GI50: 2 µM
  CC50: 6.92 µM
  TGI: 3.72 µM

## COc1cc(CNc2nc3cc(N)cc(N)c3nc2-c2ccccc2)cc(OC)c1OC
MCF7
  growth at 100 µM: 0%
SF-268
  growth at 100 µM: 15%
[1]
  GI50: 0.692 µM
  LC50: > 50.1 µM
  TGI: 3.02 µM
SR
  GI50: 0.891 µM
  LC50 (concentration giving 50% net cell death): > 50.1 µM
  TGI: > 50.1 µM
A549
  GI50: 4.27 µM
  LC50: > 50.1 µM
  TGI: 33.1 µM
NCI-H23
  GI50: 8.71 µM
  LC50 (50% net cell kill concentration): 33.9 µM
  TGI: 17 µM
NCI-H460
  GI50: 1.51 µM
  LC50 (50% net cell kill): > 50.1 µM
  TGI: > 50.1 µM
COLO 205
  GI50: 3.8 µM
  LC50 (50% net cell kill): > 50.1 µM
  TGI: > 50.1 µM
HCT-116
  GI50: 9.77 µM
  LC50 (concentration causing 50% net cell death): 37.2 µM
  TGI: 19.1 µM
KM12
  GI50: 0.479 µM
  LC50 (50% net cell kill): > 50.1 µM
  TGI: 10.2 µM
SW-620
  GI50: 1.55 µM
  CC50: > 50.1 µM
  TGI: 4.47 µM
SF-295
  GI50: 1.66 µM
  LC50 (50% net cell kill): 37.2 µM
  TGI: 5.62 µM
SNB-19
  GI50: 7.24 µM
  LC50: > 50.1 µM
  TGI: 20.9 µM
U-251
  GI50: 1.74 µM
  LC50 (50% net cell kill): 30.2 µM
  TGI: 6.31 µM
LOX IMVI
  GI50: 3.16 µM
  LC50: 26.3 µM
  TGI: 10.5 µM
M14
  GI50: 9.55 µM
  CC50: 34.7 µM
  TGI: 18.2 µM
OVCAR-5
  GI50: 21.4 µM
  CC50: > 50.1 µM
  TGI: > 50.1 µM
OVCAR-8
  GI50: 6.92 µM
  CC50: 31.6 µM
  TGI: 14.8 µM
SK-OV-3
  GI50: 5.37 µM
  CC50: 36.3 µM
  TGI: 13.8 µM
786-0
  GI50: 15.5 µM
  CC50: > 50.1 µM
  TGI: > 50.1 µM
CAKI-1
  GI50: 1.91 µM
  CC50: 31.6 µM
  TGI: 8.71 µM
RXF 393
  GI50: 7.41 µM
  CC50: > 50.1 µM
  TGI: 20 µM
TK-10
  GI50: 6.31 µM
  CC50: > 50.1 µM
  TGI: 17.8 µM
PC-3
  GI50: 2.19 µM
  CC50: > 50.1 µM
  TGI: > 50.1 µM
DU-145
  GI50: 5.25 µM
  CC50: > 50.1 µM
  TGI: 20 µM
NCI/ADR-RES
  GI50: 10.2 µM
  CC50: 46.8 µM
  TGI: 21.9 µM
MDA-MB-231
  GI50: 7.24 µM
  CC50: 31.6 µM
  TGI: 15.1 µM
[2]
  GI50: 3.02 µM
  CC50: > 50.1 µM
  TGI: 33.1 µM
MDA-MB-435
  GI50: 0.229 µM
  CC50: 2.88 µM
  TGI: 0.912 µM
